We go through 87 compounds from PubChem BioAssay AID493237 (Broad Institute, 2011).

SMILES strings stand for the structures. “And” between values parts separate entries of the source, which are not always exact repeats. Equal values may be shown once. The source made the active and inactive calls.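 The calls were made as follows: active = fitted curve reaching 40% activation at a concentration no higher than the top valid dose tested; inconclusive = flat curve between 30 and 70% activation, or poor fit; inactive = the rest, including opposite-direction effects.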

Test system in the first assay: not listed separately
As to the kind of experiment: HRE reporter activators under added iron – cell-based, U2OS, luminescence, dry powder, set 2, mechanism study for HIF pathway activator project, dose response (AID 493237). The settings on record: U2OS HRE-luciferase reporter, iron condition, luminescence; at 38 µM (top of the series). Put shortly:
(§1)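 System: human U2OS osteosarcoma cells with stable 3×HRE-driven luciferase reporter. Quantity: 6,000 cells/well. Also added: ferric nitrate at 50 µM final, added before compound. Incubation: 24 h pre-dosing growth, 24 h compound exposure, 37 °C. Measured by: Steady-Glo luminescence.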
Background: Reporter assays use an easily measured gene product as a stand-in for the process of interest.
On to `c1ccc(-c2nnc(-c3ccccn3)nc2NCC2CCOCC2)cc1`, for which the activation is 137% (inactive). Regarding `O=C(c1cc(-c2ccccc2)on1)N1CCN(c2ccncc2)CC1`, the activation was -11.7% (inactive). Still for that read-out and setting: for `O=C(Nc1nnc(-c2ccccc2)s1)c1cc(-c2ccccc2)on1` the value was 2.91% (inactive); for `c1ccc(-c2cnc(Nc3nc(-c4ccccn4)nnc3-c3ccccc3)s2)cc1`, 1.03% (inactive). The same measure, in the same setting: the same measure for `N#CC1(c2ccccc2)CCN(Cc2ccc(O)c3ncccc23)CC1`: -19.9% (inactive); for `Cn1c(-c2ccccc2)cnc1Nc1nc(-c2ccccn2)nnc1-c1ccccc1`: 11.2% (inactive); for `Oc1ccc(CN2CCC(Cc3ccccc3)CC2)c2cccnc12`: -17.9% (inactive).

As to `O=C(c1cc(-c2ccccc2)on1)N1CCC(N2CCCC2)CC1`, the activation was -1.29% (inactive). Still for that read-out and setting: the same measure for `Oc1ccc(CNC2Cc3ccccc3C2)c2cccnc12`: -38.8% (inactive); for `Cn1c(NC(=O)c2cc(-c3ccccc3)on2)nc2ccccc21`: 7.37% (inactive). The same measure, in the same setting: the same measure for `CC1CN(Cc2ccc(O)c3ncccc23)CC(C)O1` (configuration not stated): -40% (inactive); for `COc1ccccc1N1CCN(Cc2ccc(O)c3ncccc23)CC1`: -35.6% (inactive). On the same count and under the same terms, for `O=C(Nc1nc2ccccc2s1)c1cc(-c2ccccc2)on1` the value was 9.12% (inactive); for `O=C(Nc1cnc2ccccc2c1)c1cc(-c2ccccc2)on1`, 14% (inactive); for `CN1CCN(C(=O)c2cc(-c3ccccc3)on2)CC1`, -32.3% (inactive). As to `Oc1ccc(CN2CCC3CCCCC3C2)c2cccnc12` (configuration not stated), the activation is -51.1% (inactive). Still for that read-out and setting: for `O=C(NCC1CCCCC1)c1cc(-c2ccccc2)on1` the value was 21.9% (inactive); for `O=C(Nc1cn2ccccc2n1)c1cc(-c2ccccc2)on1`, -9.98% (inactive); for `O=C(Nc1nc(-c2ccccc2)cs1)c1cc(-c2ccccc2)on1`, -4.82% (inactive). As to `c1ccc(-c2nnc(-c3ccccn3)nc2N2CCC(C3CCCCC3)C2)cc1` (configuration not stated), the activation is -30.3% (inactive). Regarding `O=C(NCCN1CCCCC1)c1cc(-c2ccccc2)on1`, the activation was 15.3% (inactive). On to `Oc1ccc(CNC2CCc3ccccc32)c2cccnc12` (configuration not stated), for which the activation was -45.6% (inactive). Same read-out and setting: the same measure for `Oc1ccc(CN2CCc3ccccc3C2)c2cccnc12`: -30.4% (inactive).

With `OCC1CCN(c2nc(-c3ccccn3)nnc2-c2ccccc2)CC1`, the activation is 37.3% (inactive). `Cc1ccc(NC(=O)c2cc(-c3ccccc3)on2)cn1`: the activation is -0.441% (inactive).

Turning to `O=C(Nc1ccc2ccccc2n1)c1cc(-c2ccccc2)on1`, the activation is -19.3% (inactive). Still for that read-out and setting: for `O=C(NC1CCc2ccccc2C1)c1cc(-c2ccccc2)on1` (configuration not stated) the value was -15.1% (inactive); for `Cc1cccc(CNC(=O)c2cc(-c3ccccc3)on2)c1`, -17.5% (inactive); for `Cc1ccc(CNC(=O)c2cc(-c3ccccc3)on2)cc1`, -26.7% (inactive). Still for that read-out and setting: the same measure for `OCC1CCN(Cc2ccc(O)c3ncccc23)CC1`: -24% (inactive); for `O=C(c1cc(-c2ccccc2)on1)N1CCC(CO)CC1`: -15.4% (inactive). The same measure, in the same setting: for `Cn1c(-c2ccccc2)cnc1NC(=O)c1cc(-c2ccccc2)on1` the value was 6.19% (inactive). With `c1ccc(-c2nnc(-c3ccccn3)nc2Nc2nc3ccccc3s2)cc1`, the activation was 21.8% (inactive). Same read-out and setting: the same measure for `CC(C)(C)OC(=O)N1CCN(Cc2ccc(O)c3ncccc23)CC1`: -18.7% (inactive). The same measure, in the same setting: for `O=C(Nc1ncc(-c2ccccc2)o1)c1cc(-c2ccccc2)on1` the value was -19.3% (inactive). On to `Cc1ccccc1CNC(=O)c1cc(-c2ccccc2)on1`, for which the activation is 15.4% (inactive).

Regarding `CN(C)CCNC(=O)c1cc(-c2ccccc2)on1`, the activation was 19.3% (inactive). As for `O=C(c1cc(-c2ccccc2)on1)N1CCC(N2CCOCC2)CC1`, the activation was -12.6% (inactive). Same read-out and setting: the same measure for `O=C(c1cc(-c2ccccc2)on1)N1CCc2cccnc21`: -8.92% (inactive).

In a further assay the test system is U2OS HRE-luciferase reporter, iron condition, luminescence. The description is as above.
Details: not given
The method, boiled down:
as §1
Turning to `C=CCNc1nc(-c2ccccn2)nnc1-c1ccccc1`, the AC40 was 26.5 µM. Still for that read-out and setting: the same measure for `C[C@@H](Nc1nc(-c2ccccn2)nnc1-c1ccccc1)c1ccccc1`: 8.05 µM; for `Cc1ccc(CNc2nc(-c3ccccn3)nnc2-c2ccccc2)cc1C`: 6.44 µM. On the same count and under the same terms, the same measure for `c1ccc(-c2csc(Nc3nc(-c4ccccn4)nnc3-c3ccccc3)n2)cc1`: > 38 µM (inactive); for `Cc1cccc(Nc2nc(-c3ccccn3)nnc2-c2ccccc2)n1`: 27.2 µM; for `c1ccc(-c2nnc(-c3ccccn3)nc2N2CCN(c3ccncc3)CC2)cc1`: 22.9 µM. On to `CN(C)c1nc(-c2ccccn2)nnc1-c1ccccc1`, for which the AC40 is 24.5 µM. Still for that read-out and setting: for `Cc1ccc(Nc2nc(-c3ccccn3)nnc2-c2ccccc2)cn1` the value was 24.3 µM. Take `COc1cccc(CNc2nc(-c3ccccn3)nnc2-c2ccccc2)c1`: the AC40 is 10.7 µM.

As for `c1ccc(-c2nnc(-c3ccccn3)nc2NCCc2ccccn2)cc1`, the AC40 was 24.3 µM.

On to `c1ccc(-c2nnc(Nc3nc(-c4ccccn4)nnc3-c3ccccc3)s2)cc1`, for which the AC40 was > 38 µM (inactive). Turning to `OCCCNc1nc(-c2ccccn2)nnc1-c1ccccc1`, the AC40 was 23.9 µM. Consider `O=C(NCc1ccccc1)c1cc(-c2ccccc2)on1`, for which the AC40 is > 38 µM (inactive). Still for that read-out and setting: the same measure for `c1ccc(-c2nnc(-c3ccccn3)nc2NCC2CC2)cc1`: 24 µM; for `c1ccc(-c2nnc(-c3ccccn3)nc2NCc2cccnc2)cc1`: 25.9 µM; for `CCCCNC(=O)c1cc(-c2ccccc2)on1`: 3.76 µM. For the compound `O=C(NCCCO)c1cc(-c2ccccc2)on1`, the AC40 was 5.66 µM.

For `c1ccc(CNc2nc(-c3ccccn3)nnc2-c2ccccc2)cc1`, the AC40 was 9.31 µM. Take `O=C(NC1Cc2ccccc2C1)c1cc(-c2ccccc2)on1`: the AC40 is > 38 µM (inactive). The same measure, in the same setting: the same measure for `c1ccc(-c2nnc(-c3ccccn3)nc2Nc2cnc3ccccc3n2)cc1`: 24.8 µM; for `CC(Nc1nc(-c2ccccn2)nnc1-c1ccccc1)c1ccccc1` (configuration not stated): 10.3 µM.

In the case of `c1ccc(-c2nnc(-c3ccccn3)nc2N2CCC(c3ccccc3)C2)cc1` (configuration not stated), the AC40 is 18.7 µM. On the same count and under the same terms, for `Cc1ccc(CNc2nc(-c3ccccn3)nnc2-c2ccccc2)cc1` the value was 11.4 µM; for `O=C(NCCCCO)c1cc(-c2ccccc2)on1`, 1.29 µM.

As for `O=C(NCC1CC1)c1cc(-c2ccccc2)on1`, the AC40 was 3.19 µM.

For the compound `CN1CCN(c2nc(-c3ccccn3)nnc2-c2ccccc2)CC1`, the AC40 is 25 µM. On the same count and under the same terms, for `O=C(NCCCn1ccnc1)c1cc(-c2ccccc2)on1` the value was 4.5 µM. Still for that read-out and setting: the same measure for `O=C(NCCCN1CCOCC1)c1cc(-c2ccccc2)on1`: 10.3 µM; for `c1ccc(-c2nnc(-c3ccccn3)nc2NCc2ccccn2)cc1`: 15.9 µM. Same read-out and setting: the same measure for `CC(C)(C)c1ccc(CNc2nc(-c3ccccn3)nnc2-c2ccccc2)cc1`: 20.6 µM; for `CC(C)(C)CCNc1nc(-c2ccccn2)nnc1-c1ccccc1`: 10.2 µM and 8.22 µM; for `CC(C)(C)CCNC(=O)c1cc(-c2ccccc2)on1`: 8.89 µM. On to `Clc1cccc(CNc2nc(-c3ccccn3)nnc2-c2ccccc2)c1`, for which the AC40 is 11.6 µM.

For `c1ccc(-c2nnc(-c3ccccn3)nc2N2CCC(N3CCOCC3)CC2)cc1`, the AC40 was 21 µM. On the same count and under the same terms, the same measure for `c1ccc(-c2nnc(-c3ccccn3)nc2NCCCN2CCOCC2)cc1`: 26.1 µM; for `c1ccc(CCNc2nc(-c3ccccn3)nnc2-c2ccccc2)cc1`: 10.6 µM; for `c1ccc(-c2ccc(CNc3nc(-c4ccccn4)nnc3-c3ccccc3)cc2)cc1`: 9.52 µM. Regarding `Cc1cccc(CNc2nc(-c3ccccn3)nnc2-c2ccccc2)c1`, the AC40 is 8.97 µM. For the compound `c1ccc(-c2nnc(-c3ccccn3)nc2NCC2CCCCC2)cc1`, the AC40 was 9.8 µM. `c1ccc(-c2nnc(-c3ccccn3)nc2NCCN2CCOCC2)cc1`: the AC40 was 19.4 µM. The same measure, in the same setting: for `O=C(NCCN1CCOCC1)c1cc(-c2ccccc2)on1` the value was 9.15 µM; for `Cc1ccccc1CNc1nc(-c2ccccn2)nnc1-c1ccccc1`, 7.8 µM; for `COc1ccc(CNc2nc(-c3ccccn3)nnc2-c2ccccc2)cc1`, 9.43 µM.

Consider `O=C(Nc1ncc2ccccc2n1)c1cc(-c2ccccc2)on1`, for which the AC40 was > 38 µM (inactive). Same read-out and setting: the same measure for `C[C@@H](Nc1nc(-c2ccccn2)nnc1-c1ccccc1)C1CCCCC1`: 7.81 µM; for `C[C@H](Nc1nc(-c2ccccn2)nnc1-c1ccccc1)C1CCCCC1`: 9.72 µM.

With `c1ccc(-c2cccc(CNc3nc(-c4ccccn4)nnc3-c3ccccc3)c2)cc1`, the AC40 was 10.1 µM. Turning to `Cc1cccc(NC(=O)c2cc(-c3ccccc3)on2)n1`, the AC40 is > 38 µM (inactive).
